Measured values taken from publication PMC4832308 (Cancer, 2015).

Tested on: patients with advanced solid tumors or multiple myeloma
Assay: phase 1 dose escalation: safety, tolerability, DLT, MTD
Format: in vivo, human
How it was run: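 Modified accelerated titration from 7.5 mg, oral daily in 28-day cycles. Single-patient cohorts used 100% increments until the first drug-related grade ≥2 toxicity, then 6-patient cohorts used ~50% steps. A dose with ≥2 DLTs was nontolerated. MTD was the last lower dose with 0–1 of 6 DLTs in cycle 1. Adverse events were graded by NCI CTCAE version 4.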

CO[C@H]1CC[C@H](N2C(=O)CNc3ncc(-c4ccc(C(C)(C)O)nc4)nc32)CC1 [CC‐223]
Dyspnea (treatment‐related AE) (45 mg, Any Grade): 1 (11) n (%)
Fatigue (treatment‐related AE) (45 mg, Any Grade): 5 (56) n (%)
Hyperglycemia (treatment‐related AE) (45 mg, Any Grade): 4 (44) n (%)
Increased glycosylated hemoglobin (treatment‐related AE) (45 mg, Any Grade): 2 (22) n (%)
Mucositis (treatment‐related AE) (45 mg, Any Grade): 3 (33) n (%)
Nausea (treatment‐related AE) (45 mg, Any Grade): 6 (67) n (%)
Pruritus (treatment‐related AE) (45 mg, Any Grade): 2 (22) n (%)
Rash (treatment‐related AE) (45 mg, Any Grade): 2 (22) n (%)
Rash pruritic (treatment‐related AE) (45 mg, Any Grade): 0 n (%)
Thrombocytopenia (treatment‐related AE) (45 mg, Any Grade): 2 (22) n (%)
Vomiting (treatment‐related AE) (45 mg, Any Grade): 2 (22) n (%)
Arthralgia (treatment‐related AE) (45 mg, Grade ≥3): 0 n (%)
Asthenia (treatment‐related AE) (45 mg, Grade ≥3): 0 n (%)
Decreased appetite (treatment‐related AE) (45 mg, Grade ≥3): 0 n (%)
Diarrhea (treatment‐related AE) (45 mg, Grade ≥3): 0 n (%)
Dry mouth (treatment‐related AE) (45 mg, Grade ≥3): 0 n (%)
Dysgeusia (treatment‐related AE) (45 mg, Grade ≥3): 0 n (%)
Dyspnea (treatment‐related AE) (45 mg, Grade ≥3): 0 n (%)
Fatigue (treatment‐related AE) (45 mg, Grade ≥3): 1 (11) n (%)
Hyperglycemia (treatment‐related AE) (45 mg, Grade ≥3): 1 (11) n (%)
Increased glycosylated hemoglobin (treatment‐related AE) (45 mg, Grade ≥3): 0 n (%)
Mucositis (treatment‐related AE) (45 mg, Grade ≥3): 0 n (%)
Nausea (treatment‐related AE) (45 mg, Grade ≥3): 0 n (%)
Pruritus (treatment‐related AE) (45 mg, Grade ≥3): 0 n (%)
Rash (treatment‐related AE) (45 mg, Grade ≥3): 1 (11) n (%)
Rash pruritic (treatment‐related AE) (45 mg, Grade ≥3): 0 n (%)
Thrombocytopenia (treatment‐related AE) (45 mg, Grade ≥3): 0 n (%)
Vomiting (treatment‐related AE) (45 mg, Grade ≥3): 0 n (%)
Dose interruptions (60 mg): 7
Dose reductions (60 mg): 5
Arthralgia (treatment‐related AE) (60 mg, Any Grade): 2 (29) n (%)
Asthenia (treatment‐related AE) (60 mg, Any Grade): 3 (43) n (%)
Decreased appetite (treatment‐related AE) (60 mg, Any Grade): 2 (29) n (%)
Diarrhea (treatment‐related AE) (60 mg, Any Grade): 5 (71) n (%)
Dry mouth (treatment‐related AE) (60 mg, Any Grade): 0 n (%)
Dysgeusia (treatment‐related AE) (60 mg, Any Grade): 1 (14) n (%)
Dyspnea (treatment‐related AE) (60 mg, Any Grade): 1 (14) n (%)
Fatigue (treatment‐related AE) (60 mg, Any Grade): 7 (100) n (%)
Hyperglycemia (treatment‐related AE) (60 mg, Any Grade): 4 (57) n (%)
Increased glycosylated hemoglobin (treatment‐related AE) (60 mg, Any Grade): 2 (29) n (%)
Mucositis (treatment‐related AE) (60 mg, Any Grade): 5 (71) n (%)
Nausea (treatment‐related AE) (60 mg, Any Grade): 3 (43) n (%)
Pruritus (treatment‐related AE) (60 mg, Any Grade): 0 n (%)
Rash (treatment‐related AE) (60 mg, Any Grade): 3 (43) n (%)
Rash pruritic (treatment‐related AE) (60 mg, Any Grade): 2 (29) n (%)
Thrombocytopenia (treatment‐related AE) (60 mg, Any Grade): 0 n (%)
Vomiting (treatment‐related AE) (60 mg, Any Grade): 5 (71) n (%)
Arthralgia (treatment‐related AE) (60 mg, Grade ≥3): 1 (14) n (%)
Asthenia (treatment‐related AE) (60 mg, Grade ≥3): 0 n (%)
Decreased appetite (treatment‐related AE) (60 mg, Grade ≥3): 0 n (%)
Diarrhea (treatment‐related AE) (60 mg, Grade ≥3): 1 (14) n (%)
Dry mouth (treatment‐related AE) (60 mg, Grade ≥3): 0 n (%)
Dysgeusia (treatment‐related AE) (60 mg, Grade ≥3): 0 n (%)
Dyspnea (treatment‐related AE) (60 mg, Grade ≥3): 0 n (%)
Fatigue (treatment‐related AE) (60 mg, Grade ≥3): 1 (14) n (%)
Hyperglycemia (treatment‐related AE) (60 mg, Grade ≥3): 2 (29) n (%)
Increased glycosylated hemoglobin (treatment‐related AE) (60 mg, Grade ≥3): 0 n (%)
Mucositis (treatment‐related AE) (60 mg, Grade ≥3): 2 (29) n (%)
Nausea (treatment‐related AE) (60 mg, Grade ≥3): 0 n (%)
Pruritus (treatment‐related AE) (60 mg, Grade ≥3): 0 n (%)
Rash (treatment‐related AE) (60 mg, Grade ≥3): 1 (14) n (%)
Rash pruritic (treatment‐related AE) (60 mg, Grade ≥3): 2 (29) n (%)
Thrombocytopenia (treatment‐related AE) (60 mg, Grade ≥3): 0 n (%)
Vomiting (treatment‐related AE) (60 mg, Grade ≥3): 0 n (%)
Arthralgia (treatment‐related AE) (Overall (N = 28), Any Grade): 4 (14) n (%)
Asthenia (treatment‐related AE) (Overall (N = 28), Any Grade): 7 (25) n (%)
Decreased appetite (treatment‐related AE) (Overall (N = 28), Any Grade): 9 (32) n (%)
Diarrhea (treatment‐related AE) (Overall (N = 28), Any Grade): 13 (46) n (%)
Dry mouth (treatment‐related AE) (Overall (N = 28), Any Grade): 3 (11) n (%)
Dysgeusia (treatment‐related AE) (Overall (N = 28), Any Grade): 5 (18) n (%)
Dyspnea (treatment‐related AE) (Overall (N = 28), Any Grade): 3 (11) n (%)
Fatigue (treatment‐related AE) (Overall (N = 28), Any Grade): 18 (64) n (%)
Hyperglycemia (treatment‐related AE) (Overall (N = 28), Any Grade): 12 (43) n (%)
Increased glycosylated hemoglobin (treatment‐related AE) (Overall (N = 28), Any Grade): 4 (14) n (%)
Mucositis (treatment‐related AE) (Overall (N = 28), Any Grade): 11 (39) n (%)
Nausea (treatment‐related AE) (Overall (N = 28), Any Grade): 14 (50) n (%)
Pruritus (treatment‐related AE) (Overall (N = 28), Any Grade): 4 (14) n (%)
Rash (treatment‐related AE) (Overall (N = 28), Any Grade): 7 (25) n (%)
Rash pruritic (treatment‐related AE) (Overall (N = 28), Any Grade): 3 (11) n (%)
Thrombocytopenia (treatment‐related AE) (Overall (N = 28), Any Grade): 3 (11) n (%)
Vomiting (treatment‐related AE) (Overall (N = 28), Any Grade): 9 (32) n (%)
Arthralgia (treatment‐related AE) (Overall (N = 28), Grade ≥3): 1 (4) n (%)
Asthenia (treatment‐related AE) (Overall (N = 28), Grade ≥3): 0 n (%)
Decreased appetite (treatment‐related AE) (Overall (N = 28), Grade ≥3): 0 n (%)
Diarrhea (treatment‐related AE) (Overall (N = 28), Grade ≥3): 1 (4) n (%)
Dry mouth (treatment‐related AE) (Overall (N = 28), Grade ≥3): 0 n (%)
Dysgeusia (treatment‐related AE) (Overall (N = 28), Grade ≥3): 0 n (%)
Dyspnea (treatment‐related AE) (Overall (N = 28), Grade ≥3): 0 n (%)
Fatigue (treatment‐related AE) (Overall (N = 28), Grade ≥3): 2 (7) n (%)
Hyperglycemia (treatment‐related AE) (Overall (N = 28), Grade ≥3): 5 (18) n (%)
Increased glycosylated hemoglobin (treatment‐related AE) (Overall (N = 28), Grade ≥3): 0 n (%)
Mucositis (treatment‐related AE) (Overall (N = 28), Grade ≥3): 2 (7) n (%)
Nausea (treatment‐related AE) (Overall (N = 28), Grade ≥3): 0 n (%)
Pruritus (treatment‐related AE) (Overall (N = 28), Grade ≥3): 0 n (%)
Rash (treatment‐related AE) (Overall (N = 28), Grade ≥3): 2 (7) n (%)
Rash pruritic (treatment‐related AE) (Overall (N = 28), Grade ≥3): 2 (7) n (%)
Thrombocytopenia (treatment‐related AE) (Overall (N = 28), Grade ≥3): 0 n (%)
Vomiting (treatment‐related AE) (Overall (N = 28), Grade ≥3): 0 n (%)
Dose interruptions (Total): 22
treatment‐related AE: asthenia (all patients, any grade): 25%
treatment‐related AE: decreased appetite (all patients, any grade): 32%
treatment‐related AE: fatigue (all patients, any grade): 64%
treatment‐related AE: nausea (all patients, any grade): 50%
treatment‐related AE: rash (all patients, any grade): 25%
treatment‐related AE: vomiting (all patients, any grade): 32%
treatment‐related AE: hyperglycemia (all patients, grade ≥3): 18%
patients requiring dose interruptions (at the MTD (45 mg/d)): 55.6%
patients requiring dose reductions (at the MTD (45 mg/d)): 11.1%
treatment‐related hyperglycemia, number of patients (grade ≥3, 30‐mg/d cohort): 2 n
treatment‐related hyperglycemia, number of patients (grade ≥3, 45‐mg/d cohort): 1 n
treatment‐related hyperglycemia, number of patients (grade ≥3, 60‐mg/d cohort): 2 n
maximum tolerated dosage (MTD) (oral daily dosing, 28‐day cycles): 45 mg/day
median time to dose reduction (overall): 25 days
increases in glucose, insulin, and C‐peptide levels (patients receiving doses ≥30 mg/d): dose‐dependent
patients with dose‐limiting toxicities (treatment cycle 1, all cohorts): Four
